Data set [1] has as its target T1, Glucose-dependent insulinotropic receptor (Homo sapiens) (UniProt Q8TDV5).
T1 sequence (whole entry): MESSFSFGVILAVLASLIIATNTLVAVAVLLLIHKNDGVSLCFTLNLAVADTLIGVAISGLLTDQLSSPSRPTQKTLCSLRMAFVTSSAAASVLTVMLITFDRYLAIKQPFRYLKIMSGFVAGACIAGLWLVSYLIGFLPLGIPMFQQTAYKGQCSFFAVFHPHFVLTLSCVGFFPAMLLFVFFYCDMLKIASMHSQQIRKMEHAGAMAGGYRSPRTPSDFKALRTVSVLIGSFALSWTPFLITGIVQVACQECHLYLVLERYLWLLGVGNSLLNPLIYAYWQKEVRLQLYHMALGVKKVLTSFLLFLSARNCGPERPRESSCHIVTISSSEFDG
The data set can be described thus: Activation of human GPR119 expressed in CHO-K1 cells at 1 uM after 24 hrs by CRE-luciferase assay relative to GSK1292263. In kind it is functional, cell-based.

The target in data set [2] is T2, Glucose-dependent insulinotropic receptor (Homo sapiens, UniProt Q8TDV5).
T2 sequence (Q8TDV5 whole entry): T1 sequence (whole entry)
The data set can be described thus: Agonist activity at human GPR119 expressed in CHO-K1 cells after 24 hrs by CRE-luciferase assay. In kind it is functional, cell-based.

A further data set concerns HFL1. The data set is described as follows: Cytotoxicity against human HFL1 cells. In kind it is cell-based.
Data set [3] is described as follows: Cytotoxicity against chinese hamster CHOK1 cells. Format: cell-based. The note with it: Cricetulus griseus, CHO-K1.
The next data set concerns Beta-TC6. The data set is described as follows: Increase in glucose-stimulated insulin release in mouse BetaTC6 cells after 1 hr by ELISA. Format: functional, cell-based. The gist of the method:
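GSIS was measured in the TC-6 pancreatic beta-cell line exposed to compound over 10 nM to 100 nM, with insulin secretion read under glucose stimulation.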
In general terms: In an ELISA, binding on a coated surface is turned into a signal by an enzyme label.

In a further data set the test system is Mus musculus. The data set can be described thus: Antidiabetic activity in C57BL/6 mouse assessed as reduction in plasma glucose AUC at 15 mg/kg by OGTT. Format: functional, organism-based. More on the design: dose 15 mg/kg. The gist of the method: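 OGTT in normal mice, n = 7 per group. Plasma glucose was followed over the test, and efficacy was taken as the AUC of glucose concentration. Data are given as means ± SEM.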

Data set [4] in a line: Metabolic stability in human liver microsomes assessed as compound remaining at 1 uM after 30 mins by LC/MS/MS analysis. Format: ADME. Particulars: read-out: Stability. Background: Liver microsomes are vesicles of endoplasmic reticulum, rich in cytochrome P450 enzymes.
The nature of data set [5]: Metabolic stability in rat liver microsomes assessed as compound remaining at 1 uM after 30 mins by LC/MS/MS analysis. In kind it is ADME. Particulars: read-out: Stability.
For data set [6], the target named is T3, Cytochrome P450 1A2 (Homo sapiens, UniProt P05177).
T3 sequence (P05177 whole entry): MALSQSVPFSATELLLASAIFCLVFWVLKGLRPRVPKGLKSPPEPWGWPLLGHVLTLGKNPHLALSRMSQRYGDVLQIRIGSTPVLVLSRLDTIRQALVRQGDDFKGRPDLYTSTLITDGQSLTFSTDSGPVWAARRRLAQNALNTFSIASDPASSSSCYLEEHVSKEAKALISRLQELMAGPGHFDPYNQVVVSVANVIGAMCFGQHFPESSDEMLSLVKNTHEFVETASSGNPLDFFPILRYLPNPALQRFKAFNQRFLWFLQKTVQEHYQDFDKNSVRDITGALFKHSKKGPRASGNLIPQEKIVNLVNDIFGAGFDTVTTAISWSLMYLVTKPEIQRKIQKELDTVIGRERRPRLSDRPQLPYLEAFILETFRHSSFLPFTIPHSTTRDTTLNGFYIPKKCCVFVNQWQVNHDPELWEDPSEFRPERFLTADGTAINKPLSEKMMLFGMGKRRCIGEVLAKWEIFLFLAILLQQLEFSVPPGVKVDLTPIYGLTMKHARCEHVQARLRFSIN
The data set is described as follows: Inhibition of CYP1A2 (unknown origin). Format: ADME.

In the next data set the target is T4, Cytochrome P450 2A6 (Homo sapiens, UniProt P11509).
T4 sequence (P11509 whole entry): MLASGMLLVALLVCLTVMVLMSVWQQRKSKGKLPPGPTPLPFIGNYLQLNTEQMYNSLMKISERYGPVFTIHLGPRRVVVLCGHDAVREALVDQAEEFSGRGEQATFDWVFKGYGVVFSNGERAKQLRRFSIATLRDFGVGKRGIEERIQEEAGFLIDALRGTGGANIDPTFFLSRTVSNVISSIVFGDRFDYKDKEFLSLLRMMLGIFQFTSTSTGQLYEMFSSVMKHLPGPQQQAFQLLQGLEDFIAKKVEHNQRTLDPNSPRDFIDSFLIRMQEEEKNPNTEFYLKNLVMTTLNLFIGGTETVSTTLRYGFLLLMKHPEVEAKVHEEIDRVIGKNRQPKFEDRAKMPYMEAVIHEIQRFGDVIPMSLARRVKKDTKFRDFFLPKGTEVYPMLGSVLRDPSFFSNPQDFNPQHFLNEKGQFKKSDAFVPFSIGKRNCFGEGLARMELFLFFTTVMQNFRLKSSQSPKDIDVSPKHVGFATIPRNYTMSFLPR
The data set is described as follows: Inhibition of CYP2A6 (unknown origin). Format: ADME.

A further data set addresses Cytochrome P450 2C19 (Homo sapiens, UniProt P33261). The data set can be described thus: Inhibition of CYP2C19 (unknown origin). In kind it is ADME.
Data set [7] deals with T5, Cytochrome P450 2C9 (Homo sapiens, UniProt P11712). The data set can be described thus: Inhibition of CYP2C9 (unknown origin). In kind it is ADME.
T5 sequence (P11712 whole entry): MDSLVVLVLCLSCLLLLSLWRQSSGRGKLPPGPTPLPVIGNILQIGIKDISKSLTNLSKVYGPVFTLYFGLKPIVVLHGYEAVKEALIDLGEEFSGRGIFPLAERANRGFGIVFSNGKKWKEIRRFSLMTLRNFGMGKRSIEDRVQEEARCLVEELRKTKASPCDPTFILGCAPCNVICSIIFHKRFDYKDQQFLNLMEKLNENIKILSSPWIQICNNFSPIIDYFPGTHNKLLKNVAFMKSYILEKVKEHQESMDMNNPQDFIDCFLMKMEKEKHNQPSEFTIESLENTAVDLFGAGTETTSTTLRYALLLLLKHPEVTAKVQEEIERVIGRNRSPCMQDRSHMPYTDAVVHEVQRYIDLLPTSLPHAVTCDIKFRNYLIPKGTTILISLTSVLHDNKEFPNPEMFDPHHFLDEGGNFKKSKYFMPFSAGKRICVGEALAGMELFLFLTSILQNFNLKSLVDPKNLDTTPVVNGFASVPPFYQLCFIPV
The target in data set [8] is T6, Cytochrome P450 3A4 (Homo sapiens, UniProt P08684). The data set can be described thus: Inhibition of CYP3A4 (unknown origin). Format: ADME.
T6 sequence (P08684 whole entry): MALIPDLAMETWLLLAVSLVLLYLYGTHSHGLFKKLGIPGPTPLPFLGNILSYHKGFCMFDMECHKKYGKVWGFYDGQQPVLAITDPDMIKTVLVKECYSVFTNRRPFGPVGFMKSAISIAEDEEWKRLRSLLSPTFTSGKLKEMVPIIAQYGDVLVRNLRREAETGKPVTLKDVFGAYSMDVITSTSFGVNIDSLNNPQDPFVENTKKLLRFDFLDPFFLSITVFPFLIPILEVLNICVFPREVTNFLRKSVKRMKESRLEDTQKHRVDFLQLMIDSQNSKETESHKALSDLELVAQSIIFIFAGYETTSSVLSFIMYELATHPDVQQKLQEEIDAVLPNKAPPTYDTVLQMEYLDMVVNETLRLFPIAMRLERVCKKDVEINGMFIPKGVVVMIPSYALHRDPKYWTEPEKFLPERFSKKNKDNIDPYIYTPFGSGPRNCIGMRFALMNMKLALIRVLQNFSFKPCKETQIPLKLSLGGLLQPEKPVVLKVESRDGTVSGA
Another data set has as its target Cytochrome P450 2D6 (Homo sapiens, UniProt P10635). The data set can be described thus: Inhibition of CYP2D6 (unknown origin). Format: ADME.
In data set [9] the target is T7, Cytochrome P450 2B6 (Homo sapiens, UniProt P20813).
T7 sequence (P20813 whole entry): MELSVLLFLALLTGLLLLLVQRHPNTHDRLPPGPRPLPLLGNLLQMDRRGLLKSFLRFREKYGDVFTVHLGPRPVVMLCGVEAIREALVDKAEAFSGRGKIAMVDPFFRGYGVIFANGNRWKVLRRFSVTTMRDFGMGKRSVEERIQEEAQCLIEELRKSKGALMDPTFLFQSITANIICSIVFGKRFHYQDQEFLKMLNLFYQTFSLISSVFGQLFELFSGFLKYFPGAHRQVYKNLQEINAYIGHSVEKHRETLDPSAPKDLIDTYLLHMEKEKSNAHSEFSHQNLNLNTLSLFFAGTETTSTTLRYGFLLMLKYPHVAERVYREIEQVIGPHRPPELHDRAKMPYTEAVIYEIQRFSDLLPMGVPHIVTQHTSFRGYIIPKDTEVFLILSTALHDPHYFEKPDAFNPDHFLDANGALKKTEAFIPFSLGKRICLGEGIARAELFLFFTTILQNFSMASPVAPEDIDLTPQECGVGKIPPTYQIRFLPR
The data set can be described thus: Inhibition of CYP2B6 (unknown origin). In kind it is ADME.

The target of data set [10] is T3, Cytochrome P450 1A2. The data set can be described thus: Induction of CYP1A2 (unknown origin). In kind it is ADME.
In data set [11] the target is T7, Cytochrome P450 2B6. The data set can be described thus: Induction of CYP2B6 (unknown origin). Format: ADME.
Data set [12] has as its target T5, Cytochrome P450 2C9. The data set can be described thus: Induction of CYP2C9 (unknown origin). Format: ADME.
The next data set has as its target Cytochrome P450 2E1 (Homo sapiens, UniProt P05181). The data set can be described thus: Induction of CYP2E1 (unknown origin). In kind it is ADME.
Data set [13] concerns the target T6, Cytochrome P450 3A4. The data set is described as follows: Induction of CYP3A4 (unknown origin). Format: ADME.
Another data set concerns the target hERG (KCNH2) (Homo sapiens, UniProt Q12809). The data set is described as follows: Inhibition of human ERG at 10 uM. The gist of the method:
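hERG liability was assessed in a binding-assay format, reported as percent inhibition with the compound at 10 μM.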

The nature of data set [14]: Cytotoxicity against mouse NIH/3T3 cells. In kind it is cell-based. The note with it: NIH3T3.
The next data set relates to L929. The data set is described as follows: Cytotoxicity against mouse L929 cells. Format: cell-based.

Activity calls are given as the source filed them. The calls are words filed in the database; no cut-off is given here.

Cytochrome P450 2E1, sequence (P05181 whole entry): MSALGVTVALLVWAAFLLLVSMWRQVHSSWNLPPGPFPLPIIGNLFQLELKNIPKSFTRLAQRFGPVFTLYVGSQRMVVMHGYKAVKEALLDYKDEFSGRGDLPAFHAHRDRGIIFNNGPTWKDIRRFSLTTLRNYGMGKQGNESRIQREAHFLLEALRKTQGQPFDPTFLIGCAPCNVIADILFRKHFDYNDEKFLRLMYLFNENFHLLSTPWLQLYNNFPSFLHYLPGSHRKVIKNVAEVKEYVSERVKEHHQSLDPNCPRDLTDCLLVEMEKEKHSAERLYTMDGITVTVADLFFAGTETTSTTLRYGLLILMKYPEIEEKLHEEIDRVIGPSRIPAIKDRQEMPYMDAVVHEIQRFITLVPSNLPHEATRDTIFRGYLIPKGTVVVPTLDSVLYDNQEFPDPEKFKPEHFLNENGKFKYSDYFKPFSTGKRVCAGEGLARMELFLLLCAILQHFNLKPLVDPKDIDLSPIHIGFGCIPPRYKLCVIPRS
hERG (KCNH2), sequence (Q12809 whole entry): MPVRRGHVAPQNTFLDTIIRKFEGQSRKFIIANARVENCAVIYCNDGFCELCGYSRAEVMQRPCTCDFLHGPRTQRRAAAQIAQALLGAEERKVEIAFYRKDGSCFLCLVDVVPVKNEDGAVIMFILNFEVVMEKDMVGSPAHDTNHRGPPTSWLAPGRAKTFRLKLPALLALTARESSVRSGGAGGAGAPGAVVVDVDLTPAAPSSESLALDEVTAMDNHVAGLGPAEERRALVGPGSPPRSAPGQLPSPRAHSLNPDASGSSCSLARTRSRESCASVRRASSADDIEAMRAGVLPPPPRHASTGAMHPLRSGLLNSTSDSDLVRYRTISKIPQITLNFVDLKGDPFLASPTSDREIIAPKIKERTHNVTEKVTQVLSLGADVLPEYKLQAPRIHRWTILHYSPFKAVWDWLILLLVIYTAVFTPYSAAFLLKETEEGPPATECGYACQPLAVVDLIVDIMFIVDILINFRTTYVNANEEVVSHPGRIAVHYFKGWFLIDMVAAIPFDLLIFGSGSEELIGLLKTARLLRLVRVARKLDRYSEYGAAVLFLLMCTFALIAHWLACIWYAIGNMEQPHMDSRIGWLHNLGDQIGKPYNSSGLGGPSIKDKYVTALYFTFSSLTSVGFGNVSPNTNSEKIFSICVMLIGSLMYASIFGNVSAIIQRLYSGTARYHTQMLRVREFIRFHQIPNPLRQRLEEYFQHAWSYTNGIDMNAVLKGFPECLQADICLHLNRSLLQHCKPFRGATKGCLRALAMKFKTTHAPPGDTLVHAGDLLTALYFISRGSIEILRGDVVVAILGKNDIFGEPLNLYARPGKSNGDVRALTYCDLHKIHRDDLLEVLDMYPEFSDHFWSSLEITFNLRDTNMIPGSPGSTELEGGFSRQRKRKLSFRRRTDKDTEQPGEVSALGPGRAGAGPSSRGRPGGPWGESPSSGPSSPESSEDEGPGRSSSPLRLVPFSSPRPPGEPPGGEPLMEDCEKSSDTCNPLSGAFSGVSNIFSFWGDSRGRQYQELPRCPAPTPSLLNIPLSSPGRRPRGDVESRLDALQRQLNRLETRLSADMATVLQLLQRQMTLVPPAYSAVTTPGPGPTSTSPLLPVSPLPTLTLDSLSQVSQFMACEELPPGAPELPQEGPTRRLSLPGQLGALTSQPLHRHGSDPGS
Cytochrome P450 2D6, sequence (P10635 whole entry): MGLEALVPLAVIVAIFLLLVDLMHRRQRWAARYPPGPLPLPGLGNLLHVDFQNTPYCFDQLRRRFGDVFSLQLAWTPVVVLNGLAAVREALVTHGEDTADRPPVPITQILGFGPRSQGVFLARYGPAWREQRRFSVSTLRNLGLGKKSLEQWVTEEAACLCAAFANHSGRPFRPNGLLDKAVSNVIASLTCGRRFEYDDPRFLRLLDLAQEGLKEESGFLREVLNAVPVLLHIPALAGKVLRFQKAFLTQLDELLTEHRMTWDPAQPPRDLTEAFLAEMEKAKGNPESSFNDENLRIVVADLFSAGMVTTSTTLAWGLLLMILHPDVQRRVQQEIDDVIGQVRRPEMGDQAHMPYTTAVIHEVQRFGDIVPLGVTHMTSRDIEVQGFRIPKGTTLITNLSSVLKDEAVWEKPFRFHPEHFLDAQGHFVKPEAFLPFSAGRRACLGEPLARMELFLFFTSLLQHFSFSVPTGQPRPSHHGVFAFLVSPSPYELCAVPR
Cytochrome P450 2C19, sequence (P33261 whole entry): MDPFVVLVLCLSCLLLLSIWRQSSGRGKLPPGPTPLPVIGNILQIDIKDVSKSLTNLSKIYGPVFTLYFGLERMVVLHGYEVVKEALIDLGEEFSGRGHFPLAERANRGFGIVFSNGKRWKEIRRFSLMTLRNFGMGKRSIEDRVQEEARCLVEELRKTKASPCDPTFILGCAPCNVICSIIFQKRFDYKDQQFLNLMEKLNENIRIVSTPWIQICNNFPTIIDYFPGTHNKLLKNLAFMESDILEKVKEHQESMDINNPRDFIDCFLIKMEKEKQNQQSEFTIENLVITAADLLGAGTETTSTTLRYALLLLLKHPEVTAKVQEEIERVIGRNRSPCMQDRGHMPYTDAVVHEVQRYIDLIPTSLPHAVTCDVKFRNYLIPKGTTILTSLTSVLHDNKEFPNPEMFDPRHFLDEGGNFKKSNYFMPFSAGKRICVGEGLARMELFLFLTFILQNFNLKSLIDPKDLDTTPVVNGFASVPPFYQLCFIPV

`CCc1cnc(N2CCC(Oc3ncnc4cc(-c5ccc(S(C)(=O)=O)cc5)sc34)CC2)nc1` registered an Activity in data set [1] of 75%. In addition, in data set [2], the EC50 – broadly, the concentration at which the effect is half-maximal – was determined as 240 nM.
The matching figures for `CN(c1ncnc2cc(-c3ccc(S(C)(=O)=O)cc3F)sc12)C1CCN(C(=O)OC2(C)CC2)CC1`: 105% and 26 nM.
As to `CCN(c1ncnc2cc(-c3ccc(S(C)(=O)=O)cc3F)sc12)C1CCN(C(=O)OC(C)(C)C)CC1`, the Activity in [1] amounted to 45%.
With `CN(c1ncnc2cc(-c3ccc(S(C)(=O)=O)cc3)sc12)C1CCN(C(=O)C2CC2)CC1`, the Activity in data set [1] was 72%. The 50% effective concentration (EC50) in data set [2] came out at 173 nM.
On to `CC(C)S(=O)(=O)N1CCC(N(C)c2ncnc3cc(-c4ccc(S(C)(=O)=O)cc4)sc23)CC1`, for which the Activity in [1] is 70%. Also, the EC50 in data set [2] was 1200 nM.
Compound `CN(c1ncnc2cc(-c3ccc(S(C)(=O)=O)cc3F)sc12)C1CCN(C(=O)C2CC2)CC1` registered an Activity in data set [1] of 65%.
Take `CC(C)OC(=O)N1CCC(N(C)c2ncnc3cc(-c4ccc(S(C)(=O)=O)cc4)sc23)CC1`: the Activity in data set [1] came to 67%. Moreover, the midpoint of the response in data set [2], the EC50, lay at 82 nM.
`CC(C)(C)OC(=O)N1CCC(Oc2ncnc3cc(-c4ccc(S(C)(=O)=O)cc4)sc23)CC1`: the Activity in data set [1] was 64%. This compound had an EC50 in [2] of 100 nM.
As for `CC(C)NC(=O)N1CCC(N(C)c2ncnc3cc(-c4ccc(S(C)(=O)=O)cc4)sc23)CC1`, in [1], the Activity amounted to 49%.
For `CN(c1ncnc2cc(-c3ccc(S(C)(=O)=O)cc3F)sc12)C1CCN(C(=O)OC(C)(C)C)CC1`, the IC50 (as a rule, the concentration at which inhibition is half-maximal) with HFL1 was more than 100000 nM; in data set [3] it was 53400 nM; at Cytochrome P450 2C9 [7], 76800 nM; in data set [14], 49800 nM; with L929, 65800 nM. The Activity result in the data set on Beta-TC6 is “Dose-dependent effect”; in [1], 94%; on Cytochrome P450 1A2 [10] it was “Not Active”; at Cytochrome P450 2B6 [11], “Not Active”; at Cytochrome P450 2C9 [12], “Not Active”; on Cytochrome P450 2E1 it was “Not Active”. At Cytochrome P450 3A4 [13], the Activity entry is on record as “Not Active”. The result with Mus musculus was Active. In addition, in [2], the concentration for a half-maximal effect (EC50) turned out to be 3 nM. The remaining at 0.5 h, 1 µM in [4] and in [5] was more than 95% in each case. Further, the “inhibition (INH)” value at Cytochrome P450 1A2 [6], against Cytochrome P450 2A6, against Cytochrome P450 2C19, at Cytochrome P450 3A4 [8], on Cytochrome P450 2D6 and on Cytochrome P450 2B6 [9] was “Not Active” in each case. In addition, the inhibition (as a rule, the change of the read-out against control, counted positive when it falls) at 10 µM against hERG (KCNH2) is 13%.
Compound `CCc1cnc(N2CCC(Nc3ncnc4cc(-c5ccc(S(C)(=O)=O)cc5)sc34)CC2)nc1` yielded an Activity in data set [1] of 49%.

For the origin of these results see ChEMBL document CHEMBL3352639, “Synthesis and biological evaluation of thienopyrimidine derivatives as GPR119 agonists” (Bioorg Med Chem Lett, 2014).
